Where “and” joins values, the source holds several entries; their conditions need not be identical. Identical values can stand only once. Like-named read-outs stand apart in the source and are kept apart here.
Key:
[1] = Urinary recovery of IPdR and metabolites after a single oral dose of IPdR; type: in vivo, human (patients with advanced malignancies); conditions: patients receiving 2400 mg of IPdR
Outline: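 Urine was collected pre-dose and then at each void over 24 h, with volumes recorded and aliquots stored at −80°C. Samples underwent liquid–liquid extraction and LC–MS/MS for IPdR, IdUrd, IP and IUra, with BrdUrd and BrUra as internal standards. Calibration covered 0.1–50 μM in patient pre-dose urine. Samples above 50 μM were diluted 1:10 and reanalyzed. The quantitation limit was 0.1 μM for IPdR and IdUrd and 0.25 μM for IP and IUra.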

[2] = Plasma pharmacokinetics after a single oral dose of IPdR; type: in vivo, human (patients with advanced malignancies)
Outline: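 Patients received a single oral dose of 150, 300, 600, 1200 or 2400 mg, with one patient per level and 6 at 2400 mg. Blood was drawn pre-dose and at 5, 15, 30 min and 1, 2, 4, 10, 24 h, and plasma was kept at −80°C. After solvent deproteinization, IPdR, IdUrd, IP and IUra were measured by C18 LC–MS/MS. BrdUrd and BrUra served as internal standards, with calibration at 0.1–50 μM in control plasma.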

[3] = Safety assessment for 14 days after a single oral dose of IPdR; type: in vivo, human (patients with advanced malignancies); conditions: single oral dose 150-2400 mg, 10 patients, 14 days follow-up
Outline: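 After a single oral dose on day 1 (150–2400 mg), patients were followed for 14 days. Complete blood counts with differential and serum chemistries were done at baseline, day 2 and day 14, with grading by CTCAE v4.0. Significant toxicity was defined as a drug-related event within 14 days at grade ≥2 non-hematologic (excluding correctable electrolytes), grade ≥2 thrombocytopenia, or grade ≥3 anemia/leucopenia/neutropenia. Each next patient enrolled only after the prior one completed 2 weeks.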

[4] = athymic mice, ≤ 1500 mg/kg/day for 6 to 14 days; cited from earlier work
[5] = rats, for 28 days; cited from earlier work
[6] = mice, oral IPdR, sustained for at least 6 hours; cited from earlier work
[7] = rats, oral IPdR, sustained for at least 6 hours; cited from earlier work
[8] = tested on: dihydropyrimidine dehydrogenase; conditions: stated without reference; cited from earlier work
anaplastic astrocytoma = conditions: patients with anaplastic astrocytoma, radiation combined with IdUrd; cited from earlier work
[9] = clinical, reason for c.i.v. infusion; cited from earlier work
ovarian cancer = conditions: patients with ovarian cancer, intraperitoneal IdUrd; cited from earlier work
tumor = conditions: c.i.v. IdUrd; cited from earlier work

**Q.** Which “detection in urine samples” value [1] does the source give for O=c1ncc(I)c[nH]1 [IP, 5-iodo-2-pyrimidinone] here?
**A.** The value was “detectable”.

**Q.** With O=c1ncc(I)cn1[C@H]1C[C@H](O)[C@@H](CO)O1 [IPdR, 5-iodo-2-pyrimidinone-2′-deoxyribose] as the molecule, how does the “IPdR AUC” value ([2]; plasma, single oral IPdR 150 mg, one patient) read?
**A.** The value was 3.4 μM-hr.

**Q.** What about the “IPdR AUC” value ([2]; plasma, single oral IPdR 600 mg, one patient) of the same molecule?
**A.** Its value is 8.3 μM-hr.

**Q.** And the “IPdR AUC” value ([2]; plasma, single oral IPdR 1200 mg, one patient)?
**A.** The value was 0.7 μM-hr.

**Q.** And the “IPdR AUC” value ([2]; plasma, single oral IPdR 2400 mg, mean of 6 patients)?
**A.** The value was 15.6 μM-hr.

**Q.** And the Cmax ([2]; read-out: IPdR Cmax, plasma, single oral IPdR 150 mg, one patient)?
**A.** The Cmax was 600 nM.

**Q.** And the Cmax ([2]; read-out: IPdR Cmax, plasma, single oral IPdR 600 mg, one patient)?
**A.** Its Cmax is 930 nM.

**Q.** And the Cmax ([2]; read-out: IPdR Cmax, plasma, single oral IPdR 1200 mg, one patient)?
**A.** Its Cmax is 950 nM.

**Q.** And the Cmax ([2]; read-out: IPdR Cmax, plasma, single oral IPdR 2400 mg, mean of 6 patients)?
**A.** The Cmax was 4300 nM.

**Q.** What about the drug-related adverse events [3] of the same molecule?
**A.** The drug-related adverse events was “no drug-related adverse events”.

**Q.** And the “toxicities after daily oral doses” value [4]?
**A.** Its value is “no significant toxicities”.

**Q.** What about the “tolerable dose for repeat dose studies” value [5] of the same molecule?
**A.** The value was 2000 mg/kg/day.

**Q.** What about the “plasma concentrations of IPdR” value [6] of the same molecule?
**A.** The value was over 100000 nM.

**Q.** What about the “plasma concentrations of IPdR” value [7] of the same molecule?
**A.** Its value is over 100000 nM.

**Q.** And the “dose recovered in urine over 24 hours” value ([1]; IPdR and metabolites)?
**A.** Its value is “Twelve”.

**Q.** And the “detection in urine samples” value [1]?
**A.** Its value is “detectable”.

**Q.** What does the source list for O=c1[nH]cc(I)c(=O)[nH]1 [IUra, 5-iodouracil]?
**A.** effect on the enzyme dihydropyrimidine dehydrogenase [8]: inhibits; concentration at 10 hours ([2]; human, plasma, oral, 2400 mg): ~100000 nM; AUC ([2]; human, plasma, po, 150 mg): 1 µM·h; Cmax ([2]; human, plasma, po, 150 mg): 200 nM; AUC ([2]; human, plasma, po, 300 mg): 4.5 µM·h; Cmax ([2]; human, plasma, po, 300 mg): 800 nM; AUC ([2]; human, plasma, po, 600 mg): 17.2 µM·h; Cmax ([2]; human, plasma, po, 600 mg): 4500 nM; AUC ([2]; human, plasma, po, 1200 mg): 103 µM·h; Cmax ([2]; human, plasma, po, 1200 mg): 34200 nM; AUC ([2]; human, plasma, po, 2400 mg): 1060 µM·h; Cmax ([2]; human, plasma, po, 2400 mg): 133000 nM; time of peak IUra plasma level post IPdR administration ([2]; single oral IPdR 2400 mg): 3.3 ± 1.0 hours and 3.3 (± 1.0) hours; detection in urine samples [1]: detectable; share of the metabolites measured in urine ([1]; 24 hours): 90 ± 13%

**Q.** Which results are given for O=c1[nH]c(=O)n([C@H]2C[C@H](O)[C@@H](CO)O2)cc1I [IdUrd, 5-iodo-2′-deoxyuridine, reference compound]?
**A.** median survival (anaplastic astrocytoma): 3.2 years; patients surviving at 5 years (anaplastic astrocytoma): 33%; half-life [9]: in the order of minutes; AUC ([2]; human, plasma, po, 150 mg): 1.7 µM·h; Cmax ([2]; human, plasma, po, 150 mg): 800 nM; AUC ([2]; human, plasma, po, 300 mg): 0.3 µM·h; Cmax ([2]; human, plasma, po, 300 mg): 300 nM; AUC ([2]; human, plasma, po, 600 mg): 3.2 µM·h; Cmax ([2]; human, plasma, po, 600 mg): 1800 nM; AUC ([2]; human, plasma, po, 1200 mg): 4.7 µM·h; Cmax ([2]; human, plasma, po, 1200 mg): 2100 nM; AUC ([2]; human, plasma, po, 2400 mg): 12.2 µM·h; Cmax ([2]; human, plasma, po, 2400 mg): 4000 nM; half-life ([2]; human, plasma, po, 2400 mg): 1.5 h; time of peak IdUrd plasma level after IPdR administration ([2]; single oral IPdR 2400 mg, 6 patients, mean ± SD): 1.67 ± 1.21 h; effect on ascites (ovarian cancer): disappearance of ascites; patients with tumor shrinkage (tumor): 6 out of 11; detection in urine samples [1]: detectable

From publication PMC3658146 (Clinical cancer research : an official journal of the …, 2013)
